# Measured values collected from several papers.
# Protocols differ between the studies behind these lines.
# Effect on: cell growth or viability
Compound,cell line,assay,setting,quantity,result
C=CC(=O)N1CCN(c2nc(=O)n(-c3c(C)ccnc3C(C)C)c3nc(-c4c(O)cccc4F)c(F)cc23)[C@@H](C)C1,SW756,ATP luminescence,,IC50,111 nM
Nc1ccc(/C=C/C(=O)NCc2cc3cc(-c4ccc(C(=O)N5CCC(F)(F)CC5)cc4)cc(-c4ccc(F)cc4)c3o2)cn1,ASPC1,CCK-8,72 h,IC50,440 nM
COc1cc2nc(N3CCN(C(=O)c4ccco4)CC3)nc(N)c2cc1OC,CNE-2,MTT,48 h,IC50,34800 nM
C=C(F)C(=O)N1CCN(c2nc(OC[C@@H]3CCCN3C)nc3c2CCN(c2cccc4cccc(Cl)c24)C3)C[C@@H]1CC#N,ASPC1,ATP luminescence,,IC50,2010 nM
C=CC(=O)NC1CCN(c2ncc3ncnc(Nc4ccc(Oc5ccc6c(c5)ncn6C)c(C)c4)c3n2)CC1,EFM-192A,,,EC50,28.4 nM
O=C(NO)c1ccc(CNc2nc3cccc(-c4ccc5c(c4)OCO5)n3n2)cc1,CAKI-1,SRB,,GI50,660 nM
CCN1[C@@H](C(=O)NC23CCC(C(=O)O)(CC2)CC3)[C@H](c2cccc(Cl)c2F)[C@]2(C(=O)Nc3cc(Cl)ccc32)C12CCCCC2,SW982,resazurin,72 h,GI50,157 nM
Nc1ccc(/C=C/C(=O)N2CCc3c(oc4c(-c5ccc(F)cc5)cc(-c5ccc(C(=O)N6CCOCC6)nn5)cc34)C2)cn1,ASPC1,CCK-8,72 h,IC50,870 nM
CC1(C)CCC2(CC1)N[C@@H](C(=O)N[C@@H]1CC[C@@H](C(N)=O)OC1)[C@H](c1ccnc(Cl)c1F)[C@]21C(=O)Nc2cc(Cl)ccc21,SW982,resazurin,72 h,GI50,21 nM
Cc1cc(/C=C/C#N)cc(C)c1Nc1ccnc(Nc2ccc(C#N)cc2)n1,CNE-2,MTT,48 h,IC50,18700 nM
